Source: ChEMBL document CHEMBL5329191, “Optimization of the 2-arylquinazoline-4(3H)one scaffold for a selective and potent antitrypanosomal agent: modulation of the mechanism of action through chemical functionalization” (RSC Med Chem, 2023)
Converted amounts (≈) assume the structure as drawn. The source made the active and inactive calls. The rule behind the calls is not given here.

Assays:
Leishmania infantum [1] = assay: Antileishmanial activity against Leishmania infantum promastigotes; format: functional, organism-based
Trypanosoma cruzi [2] = assay: Antitrypanosomal activity against of Trypanosoma cruzi epimastigotes; format: functional, organism-based
Leishmania infantum [3] = assay: Antileishmanial activity against Leishmania infantum promastigotes in presence of FA; format: functional, organism-based
Trypanosoma cruzi [4] = assay: Antitrypanosomal activity against of Trypanosoma cruzi epimastigotes in presence of FA; format: functional, organism-based
Leishmania infantum [5] = assay: Antileishmanial activity against Leishmania infantum promastigotes assessed as increase in IC50 in presence of FA; format: functional
Trypanosoma cruzi [6] = assay: Antitrypanosomal activity against of Trypanosoma cruzi epimastigotes assessed as increase in IC50 in presence of FA; format: functional
[7] = Selectivity index, ratio of CC50 for mouse J774.1 cells to IC50 for Trypanosoma cruzi epimastigotes; format: toxicity; details: read-out: Ratio CC50/IC50
Summary of the method: (§1)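 Cytotoxicity (CC50) was measured on murine J774.1A macrophages. Selectivity index is CC50 divided by parasite IC50 (promastigote, epimastigote or axenic amastigote). Values are the mean of three independent experiments.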

Trypanosoma cruzi [8] = assay: Antitrypanosomal activity against of Trypanosoma cruzi epimastigotes at 25 uM; format: functional
[9] = Solubility of the compound by UV-Vis spectroscopy; format: physicochemical
Summary of the method: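 Solubility in μM was determined by UV-Vis spectroscopy.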

[10] = Cytotoxicity against mouse J774.1 cells; format: toxicity, cell-based; summary of the method: as §1
[11] = Selectivity index, ratio of CC50 for mouse J774.1 cells to IC50 for Leishmania infantum promastigotes; format: toxicity; details: read-out: Ratio CC50/IC50; summary of the method: as §1
Leishmania infantum [12] = assay: Antileishmanial activity against Leishmania infantum axenic amastigotes; format: functional, organism-based
[13] = Selectivity index, ratio of CC50 for mouse J774.1 cells to IC50 for Leishmania infantum amastigotes; format: toxicity; details: read-out: Ratio CC50/IC50; summary of the method: as §1
Leishmania infantum [14] = assay: Antileishmanial activity against Leishmania infantum promastigotes assessed as decrease in IC50 in presence of copper(II); format: functional, organism-based
Summary of the method: (§2)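 Parasite proliferation was run in the presence of copper(II), iron(III) or zinc(II) salts, each at 1 μM.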

Leishmania infantum [15] = assay: Antileishmanial activity against Leishmania infantum promastigotes assessed as decrease in IC50 in presence of iron(III); format: functional, organism-based; summary of the method: as §2
Leishmania infantum [16] = assay: Antileishmanial activity against Leishmania infantum promastigotes assessed as decrease in IC50 in presence of zinc(II); format: functional, organism-based; summary of the method: as §2
Trypanosoma cruzi [17] = assay: […] activity against Trypanosoma cruzi epimastigotes assessed as change in parasites in presence of copper(II); format: functional, organism-based; summary of the method: as §2
Trypanosoma cruzi [18] = assay: […] activity against Trypanosoma cruzi epimastigotes assessed as change in parasites in presence of iron(III); format: functional, organism-based; summary of the method: as §2
Trypanosoma cruzi [19] = assay: […] activity against Trypanosoma cruzi epimastigotes assessed as change in parasites in presence of zinc(II); format: functional, organism-based; summary of the method: as §2
Leishmania infantum [20] = assay: Induction of ROS production in Leishmania infantum promastigotes in presence of Zn2+; format: functional, organism-based
Summary of the method: (§3)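 Oxidative stress in parasite cultures was read fluorometrically with the 2,7-dichlorodihydrofluorescein diacetate (DCFH-DA) probe against a negative-control culture, and was also run with metal cations present.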

Leishmania infantum [21] = assay: Induction of ROS production in Leishmania infantum promastigotes in presence of Cu2+; format: functional, organism-based; summary of the method: as §3
Leishmania infantum [22] = assay: Induction of ROS production in Leishmania infantum promastigotes in presence of Fe3+; format: functional, organism-based; summary of the method: as §3
Trypanosoma cruzi [23] = assay: Induction of ROS production in Trypanosoma cruzi epimastigotes in presence of Zn2+; format: functional, organism-based; summary of the method: as §3
Trypanosoma cruzi [24] = assay: Induction of ROS production in Trypanosoma cruzi epimastigotes in presence of Cu2+; format: functional, organism-based; summary of the method: as §3
Trypanosoma cruzi [25] = assay: Induction of ROS production in Trypanosoma cruzi epimastigotes in presence of Fe3+; format: functional, organism-based; summary of the method: as §3
[26] = Mutagenicity in Salmonella typhimurium TA98 assessed as number of revertant colonies at 100 uM by Ames test (reference value: 4); format: toxicity; details: salmonella enterica subsp. enterica […]
Summary of the method: (§4)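 Ames reverse-mutation assay in Salmonella typhimurium TA 98. Revertant colonies were counted at five escalating dose levels alongside a zero-dose (spontaneous revertant) negative control and a 4-nitro-o-phenylenediamine positive control. A compound was called mutagenic when revertants exceeded twice the negative control at two consecutive dose levels.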

[27] = Mutagenicity in Salmonella typhimurium TA98 assessed as number of revertant colonies at 300 uM by Ames test (reference value: 4); format: toxicity; details: salmonella enterica subsp. enterica […]; summary of the method: as §4
[28] = Mutagenicity in Salmonella typhimurium TA98 assessed as number of revertant colonies at 1000 uM by Ames test (reference value: 4); format: toxicity; details: salmonella enterica subsp. enterica […]; summary of the method: as §4
[29] = Mutagenicity in Salmonella typhimurium TA98 assessed as number of revertant colonies at 3000 uM by Ames test (reference value: 4); format: toxicity; details: salmonella enterica subsp. enterica […]; summary of the method: as §4
[30] = Mutagenicity in Salmonella typhimurium TA98 assessed as number of revertant colonies at 9000 uM by Ames test (reference value: 4); format: toxicity; details: salmonella enterica subsp. enterica […]; summary of the method: as §4
Leishmania infantum [31] = assay: Induction of NO production in Leishmania infantum promastigotes by Griess method; format: functional, organism-based
Summary of the method: (§5)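 NO production in parasite cultures was measured at three test concentrations, either 25, 50 and 100 μM or 1, 5 and 10 μM depending on the compound.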

Trypanosoma cruzi [32] = assay: Induction of NO production in Trypanosoma cruzi epimastigotes by Griess method; format: functional, organism-based; summary of the method: as §5
Leishmania infantum [33] = assay: Induction of ROS production in Leishmania infantum promastigotes by DCFH-DA staining based flow cytometry analysis; format: functional, organism-based; summary of the method: as §3
Trypanosoma cruzi [34] = assay: Induction of ROS production in Trypanosoma cruzi epimastigotes by DCFH-DA staining based flow cytometry analysis; format: functional, organism-based; summary of the method: as §3

Work on `O=c1[nH]c(-c2cccc(Cl)c2)nc2ccccc12` yielded an IC50 (Leishmania infantum [1]) of over 25 µM and an IC50 (Trypanosoma cruzi [2]) of over 25 µM.
In the case of `Oc1nc(-c2ccc(F)cc2)nc2ccccc12`, the IC50 (Leishmania infantum [1]) is reported as 8.67 µM, the IC50 (Trypanosoma cruzi [2]) is reported as 22.7 µM and the IC50 (Leishmania infantum [3]) is reported as 9.78 µM. For the same molecule, the IC50 (Trypanosoma cruzi [4]) was 33.2 µM, the Activity (Leishmania infantum [5]) was 14% and the Activity (Trypanosoma cruzi [6]) was 47%.
For `CC1CS(=O)(=O)CCN1/N=C/c1ccc([N+](=O)[O-])o1` (centres undefined) [NIFURTIMOX], the selectivity ratio [7] was 36.3.
Molecule `NNc1nc(-c2ccccc2)nc2ccccc12` has an IC50 (Leishmania infantum [1]) of 12.7 µM, an IC50 (Trypanosoma cruzi [2]) of over 25 µM and an inhibition at 25 µM (Trypanosoma cruzi [8]) of 42.7%.
Work on `O=[N+]([O-])c1ccc(/C=N/N=c2\[nH]c(-c3ccc(Br)cc3)nc3ccccc23)o1` yielded an IC50 (Leishmania infantum [1]) of over 25 µM, an IC50 (Trypanosoma cruzi [2]) of over 25 µM and a solubility [9] of 2.67 µM (≈ 1.17 µg/mL).
For `NNc1nc(-c2cccc(Br)c2)nc2ccccc12`, the IC50 (Leishmania infantum [1]) was 21.1 µM, the IC50 (Trypanosoma cruzi [2]) was over 25 µM and the inhibition at 25 µM (Trypanosoma cruzi [8]) was 21.4%.
`Cc1ccc(-c2nc3ccccc3/c(=N/N=C/c3ccc([N+](=O)[O-])o3)[nH]2)cc1` gave an IC50 (Leishmania infantum [1]) of over 25 µM, an IC50 (Trypanosoma cruzi [2]) of over 25 µM and a solubility [9] of 7.23 µM (≈ 2.7 µg/mL).
`NNc1nc(-c2cccc(Cl)c2)nc2ccccc12` gave an IC50 (Leishmania infantum [1]) of 4.55 µM, an IC50 (Trypanosoma cruzi [2]) of over 25 µM and an inhibition at 25 µM (Trypanosoma cruzi [8]) of 38%.
With `Cc1ccc(-c2nc(NN)c3ccccc3n2)cc1` the IC50 (Leishmania infantum [1]) was 1.2 µM and the IC50 (Trypanosoma cruzi [2]) was 18 µM.
For `O=[N+]([O-])c1ccc(/C=N/N=c2\[nH]c(-c3ccc(F)cc3)nc3ccccc23)o1`, the IC50 (Leishmania infantum [1]) was 4.56 µM, the IC50 (Trypanosoma cruzi [2]) was 4.08 µM and the solubility [9] was 5.11 µM (≈ 1.93 µg/mL). For the same molecule, the CC50 [10] was 69.1 µM, the selectivity ratio [11] was 15.1 and the selectivity ratio [7] was 16.8. The IC50 (Leishmania infantum [12]) was 3520 nM, the selectivity ratio [13] was 19.6 and the IC50 (Trypanosoma cruzi [4]) was 6.54 µM. The Activity (Leishmania infantum [5]) was 31%, the Activity (Trypanosoma cruzi [6]) was 38% and the Activity (Leishmania infantum [14]) was “Active”. The Activity (Leishmania infantum [15]) was “Active”, the Activity (Leishmania infantum [16]) was “Active” and the Activity (Trypanosoma cruzi [17]) was “inactive”. For the same molecule, the Activity (Trypanosoma cruzi [18]) was “inactive”, the Activity (Trypanosoma cruzi [19]) was “inactive” and the Activity (Leishmania infantum [20]) was “Active”. The Activity (Leishmania infantum [21]) was “Active”, the Activity (Leishmania infantum [22]) was “Active” and the Activity (Trypanosoma cruzi [23]) was “Active”. The Activity (Trypanosoma cruzi [24]) was “Active”, the Activity (Trypanosoma cruzi [25]) was “Active” and the Activity [26] was 2. It also gave an Activity [27] of 2.5, an Activity [28] of 3.5 and an Activity [29] of 3. For the same molecule, the Activity [30] was 3.
For `O=[N+]([O-])c1ccc(/C=N/N=c2\[nH]c(-c3ccccc3)nc3ccccc23)o1`, the IC50 (Leishmania infantum [1]) was 0.88 µM, the IC50 (Trypanosoma cruzi [2]) was 0.63 µM and the solubility [9] was 7.99 µM (≈ 2.87 µg/mL). The CC50 [10] was 15.1 µM, the selectivity ratio [11] was 17.1 and the selectivity ratio [7] was 23.9. For the same molecule, the IC50 (Leishmania infantum [12]) was 930 nM, the selectivity ratio [13] was 16.2 and the Activity (Leishmania infantum [14]) was “Active”. The Activity (Leishmania infantum [15]) was “Active”, the Activity (Leishmania infantum [16]) was “Active” and the Activity (Trypanosoma cruzi [17]) was “inactive”. The Activity (Trypanosoma cruzi [18]) was “inactive”, the Activity (Trypanosoma cruzi [19]) was “inactive” and the Activity (Leishmania infantum [20]) was “Active”. The Activity (Leishmania infantum [21]) was “Active”, the Activity (Leishmania infantum [22]) was “Active” and the Activity (Trypanosoma cruzi [23]) was “Active”. The Activity (Trypanosoma cruzi [24]) was “Active” and the Activity (Trypanosoma cruzi [25]) was “Active”.
`O=c1[nH]c(-c2ccc(Cl)cc2)nc2ccccc12` showed an IC50 (Leishmania infantum [1]) of 4.88 µM, an IC50 (Trypanosoma cruzi [2]) of 18.1 µM and an IC50 (Leishmania infantum [3]) of 6.22 µM. The IC50 (Trypanosoma cruzi [4]) was 24.2 µM, the Activity (Leishmania infantum [5]) was 27% and the Activity (Trypanosoma cruzi [6]) was 34%. For the same molecule, the Activity (Leishmania infantum [31]) was “inactive”, the Activity (Trypanosoma cruzi [32]) was “inactive” and the Activity (Leishmania infantum [33]) was “inactive”. The Activity (Trypanosoma cruzi [34]) was “inactive”.
